Source: PubChem BioAssay (Broad Institute)
In the library only some 3.8% were active in any assay of this set; here they are far more common.
SIRT5 block: sirtuin-5 (human) deacylase inhibition. Q9NXA8. AID 652115. Purified SirT5, succinyl-peptide AMC, trypsin-coupled fluorescence. inhibition, % at 15 µM. 330,000 tested, 1.1% active; in the data active = inhibition above about 15%; inconclusive = no clear call, values can overlap the other calls
Target sequence (Q9NXA8 whole entry, looked up): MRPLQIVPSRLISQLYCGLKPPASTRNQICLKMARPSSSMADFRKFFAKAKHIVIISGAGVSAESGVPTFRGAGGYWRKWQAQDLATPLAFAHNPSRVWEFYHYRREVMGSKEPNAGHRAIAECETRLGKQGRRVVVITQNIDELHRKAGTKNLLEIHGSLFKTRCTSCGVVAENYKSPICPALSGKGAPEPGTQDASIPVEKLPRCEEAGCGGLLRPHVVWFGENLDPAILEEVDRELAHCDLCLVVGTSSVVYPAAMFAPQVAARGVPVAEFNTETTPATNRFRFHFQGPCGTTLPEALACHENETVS
FGF22 binding: FGF22 (human) thermal shift binding; Q9HCT0; recombinant FGF22 thermal shift, SYPRO orange fluorescence; percent of sucrose octasulfate shift, DMSO zero; activity (Tm shift, normalised), % at 9.99 µM; 340,000 tested, 1.5% active;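 active = mean Tm shift, scaled 0 neutral to 100 positive control, at about 1.3% or above, every replicate too, limit read from the data; inconclusive = no clear call, values can overlap the other calls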
Target sequence (Q9HCT0 whole entry, looked up): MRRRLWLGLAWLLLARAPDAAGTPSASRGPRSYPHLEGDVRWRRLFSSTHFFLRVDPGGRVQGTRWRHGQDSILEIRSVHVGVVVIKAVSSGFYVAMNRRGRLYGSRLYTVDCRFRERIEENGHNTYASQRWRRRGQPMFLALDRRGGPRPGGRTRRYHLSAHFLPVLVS
FN deposit inh: fibronectin deposition inhibition | 350,000 tested, 0.086% active | AH1F fibroblasts, Alexa488-fibronectin deposition fluorescence, overnight | inhibition, % at 12.6 µM;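 active = mean inhibition across replicates of 30% or more, regardless of how many single replicates reach that level; inconclusive = mean under 30% yet at least half of replicates reach 30%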;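 also: positive control wells lacked labelled fibronectin entirely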
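Test system: AH1F fibroblast monolayer depositing Alexa488-labelled fibronectin into matrix. Input: 10000 cells per well. Technique: fluorescence, ex 485 nm, em 525 nm. Buffer or medium: DMEM plus 2% serum, read in PBS. Timing: 1 h cell adhesion before compound, then overnight fibronectin incubation. Compound: single dose, pinned. Read-out basis: inhibition from reduced deposited-fibronectin fluorescence.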
ARNT-TACC3 inh: disrupts binding between human ARNT and TACC3; Q9Y6A5; AlphaScreen His-ARNT PAS-B/GST-TACC3 binding, luminescence; TACC3 fragment carries E629A point mutation; inhibition, % at 9.99 µM; 390,000 tested, 0.66% active; AID 623870;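 active = mean inhibition of replicates at least 50% and at least half of replicates each reaching 50%; inconclusive = half or more replicates reach 50% but mean below 50%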;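 also: 0% = complete ARNT plus TACC3 wells and 100% = ARNT alone without TACC3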
DENV2 CPE: DENV2-induced cell death inhibition | DENV2-infected cells, cytopathic effect rescue, plate reader | CPE inhibition, % at 9.99 µM | 350,000 tested, 1.7% active; in the data active = CPE inhibition above about 20%, passing the limit was not always enough; inconclusive = no clear call, values can overlap the other calls; tested in BHK-21 cells;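 also: 0% = median of neutral control wells and 100% = median of positive control wells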
Xi reactivation: activators of X-chromosome reactivation in mouse fibroblasts. XiGFP mouse fibroblasts, % GFP-positive cells imaging, 3 d; cells co-treated with 5-aza-dC sensitizer; scaled so ellipticine positive control = 100%. activation, % at 7.58 µM. 360,000 tested, 0.055% active. AID 743238;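 active = mean normalized replicate activation at least 10% and every replicate at or above 10%; inconclusive = only one of the two criteria met; inactive = mean below 10% and not all replicates reach 10%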;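 also: 0% = median of on-plate neutral control wells and 100% = ellipticine 6 µM median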
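System: XiGFP fibroblasts, SV40-immortalized. Medium: DMEM plus 5-aza-dC sensitizer. Doses: single point. Timing: 3 d treatment, 15 min room-temperature fixation. Control set: ellipticine 6 µM.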
* hit, by the source's call; ? = inconclusive; / = no result shown.

SMILES | SIRT5 block | FGF22 binding | FN deposit inh | ARNT-TACC3 inh | DENV2 CPE | Xi reactivation
C[C@@H]1CCCCO[C@H](CN(C)C(=O)Nc2ccc(F)cc2)[C@@H](C)CN([C@H](C)CO)C(=O)c2cc(NC(=O)Nc3ccc(F)cc3)ccc2O1 | 27* | -1 | 5 | 3 | 5 | 0
CCOc1ccccc1C(=O)N[C@H](C(=O)NCc1ccccc1)C(C)C | -2 | 43* | / | 0 | 8 | 0
CC(C)CC#Cc1ccc2c(c1)O[C@H](CN(C)Cc1ccc(C(=O)O)cc1)[C@@H](C)CN([C@H](C)CO)S2(=O)=O | 29* | 0 | / | 1 | 10 | /
C[C@H]1CN([C@@H](C)CO)C(=O)c2cccc(NC(=O)C3CC3)c2O[C@H]1CN(C)C(=O)Nc1ccc(C(F)(F)F)cc1 | 3 | 0 | / | 5 | 0 | 0
COC(=O)COc1cc(OCC(=O)OC)c2c(C)c(Cl)c(=O)oc2c1 | / | / | 5 | -37 | / | 0
Cc1nc2ccccn2c1C(=O)NN=C1CCCC1 | 0 | 1 | 9 | 20* | 9 | 0
COc1ccc(OCCOC(=O)CN2C(=O)NC3(CCCC3)C2=O)cc1 | -7 | 0 | -3 | 5 | ? | 0
COc1ccc2c3c(n(C)c2c1)[C@H](CO)N(C)CC31CN(S(=O)(=O)c2cccc(F)c2)C1 | / | 0 | / | / | -5 | 0
COc1cccc(-c2ncc3ccccc3c2COC(=O)c2ccc(F)cc2)c1 | / | 0 | -10 | 2 | 102* | 0
Cc1noc(C)c1S(=O)(=O)Nc1ccc2c(c1)CC(=O)N([C@H](C)CO)C[C@@H](C)[C@@H](CN(C)S(=O)(=O)c1cccs1)O2 | 6 | 0 | 0 | 0 | -4 | 0
C[C@H]1CC=CC[C@H](c2cccc(Cl)c2)NC(=O)[C@H](C)N(C)C(=O)c2ccccc2O1 (mixture of isomers) | / | / | 5 | / | / | 0
COc1ccc2nc(NC(=O)CSc3nc(SC)ns3)sc2c1 | -3 | 0 | / | -3 | 7 | 0
CCCC(NC(=O)C(C)Sc1nnnn1C1CC1)c1ccccc1 (stereo not given) | -2 | 0 | 0 | 3 | 90* | 0
CCOc1ccc(N(CC(=O)Nc2ccc(C)c(F)c2)C2=NC3CS(=O)(=O)CC3S2)cc1 (stereo not given) | 15* | 0 | -4 | -4 | -8 | 0
O=C(CSc1nc2ccccc2[nH]1)NCc1ccc(F)cc1 | 0 | 43* | 0 | -7 | / | 0
CCCCN(C=O)c1c(CC)nc2ccc(C(=O)N3CCN(c4ccccc4)CC3)cn12 | -4 | 0 | -16 | / | -5 | 0
O=C(C[C@@H]1CC[C@@H]2[C@H](COC[C@@H](O)CN2C(=O)Nc2ccc(F)cc2)O1)NC1CCC1 | / | 0 | -3 | 4 | -2 | 0
COc1ccc(N(CC(=O)Nc2cc(C)cc(C)c2)S(=O)(=O)c2ccccc2[N+](=O)[O-])c(OC)c1 | -1 | 0 | 0 | -10 | 14 | 0
Cc1ccnc(NC(=O)c2ccc(Cl)c(S(=O)(=O)N3CCCC3)c2)c1 | -7 | 0 | 1 | 9 | 61* | 0
O=C(Nc1ccc(Cl)c(Cl)c1)N[C@H]1CC[C@@H](CCNC(=O)c2ccc(F)cc2)O[C@@H]1CO | -2 | 0 | -12 | 2 | 2 | 0
COc1ccccc1-c1ccc2c(c1)O[C@@H](CN(C)C(=O)c1cccnc1)[C@@H](C)CN([C@H](C)CO)S2(=O)=O | -8 | 0 | / | -9 | -6 | -2
Cc1noc(C)c1S(=O)(=O)Nc1ccc2c(c1)CC(=O)N([C@H](C)CO)C[C@@H](C)[C@H](CN(C)Cc1ccc(C(=O)Nc3ccccc3N)cc1)O2 | 8 | 0 | / | / | 13 | 0
COc1ccc(CNC(=O)C[C@H]2C=C[C@H](NS(=O)(=O)c3cccc(OC)c3)[C@@H](CO)O2)cc1 | -3 | 0 | / | -1 | -3 | 0
CCOc1ccc(N2C(=O)/C(=C\c3ccc(O)c(OC)c3)S(=O)(=O)C2c2cccc([N+](=O)[O-])c2)cc1 (stereo not given) | -1 | 44* | 8 | 9 | 1 | 0
Cn1cc(CN(CCCN2CCOCC2)C(=S)Nc2cccc(Cl)c2)c2ccccc21 | / | 0 | 7 | / | 40* | 0
SMILES | SIRT5 block | FGF22 binding | FN deposit inh | ARNT-TACC3 inh | DENV2 CPE | Xi reactivation
CCCNC(=O)Nc1ccc2c(c1)OC[C@H](C)N(C(=O)c1ccccc1F)C[C@H](C)[C@@H](OC)CN(C)C2=O | 4 | 0 | -9 | / | -4 | 0
COc1ccc(NC(=O)Nc2ccc3c(c2)C(=O)N([C@@H](C)CO)C[C@@H](C)[C@@H](CN(C)S(=O)(=O)c2ccccc2)OCCCC[C@@H](C)O3)cc1 | 13 | 0 | 3 | 1 | 66* | 0
CCC(=O)N1CC2(C1)[C@H](c1ccccc1)[C@H](CO)N2C(=O)c1cccnc1 | 6 | 0 | / | / | 24* | 0
OC[C@@H]1[C@@H](c2ccccc2)C2(CN(Cc3nccs3)C2)N1Cc1ccncc1 | 16* | 0 | / | / | 11 | 0
Cc1ccc2nc(CSc3nnc4ccccn34)cc(=O)n2c1 | 3 | 43* | -5 | -4 | 6 | 0
Cc1ccc(Nc2n[nH]c(=S)s2)cc1F | -3 | 46* | -4 | 2 | 8 | 0
CC1CCN(C(=O)C2CCC(=O)N(Cc3ccc(Cl)cc3)C2)CC1 (stereo not given) | 23* | 0 | 5 | 0 | -4 | 0
Cc1cccc(OCC(O)Cn2ccnc2C)c1 (stereo not given) | -2 | 0 | 2 | 6 | -2 | 0
Cn1c(CCN2CCCC2)nc2cc(NC(=O)COc3ccc(Cl)cc3)ccc21 | -3 | 0 | 3 | / | -3 | 0
Cc1ccc(S(=O)(=O)NCC[C@H]2CC[C@@H](NC(=O)Nc3ccccc3F)[C@H](CO)O2)cc1 | 4 | 0 | / | -9 | 20* | -1
CCNC(=O)C1(C)CCCN(C(=O)c2ccccc2Br)C1 (stereo not given) | / | 43* | -27 | / | 0 | 0
CCCCn1nc2cc(C(=O)NCc3cc(C(F)(F)F)cc(C(F)(F)F)c3)ccc2c1OCC | -2 | 44* | 1 | -11 | / | 0
COC(=O)CNC(=O)COC(=O)/C=C/c1ccc2ccccc2n1 | 2 | 43* | -6 | -2 | -1 | 0
CN1C(=O)c2cc(NC(=O)c3cnccn3)ccc2OC[C@H]2O[C@H](CC(=O)N[C@@H]3CCN(Cc4ccccc4)C3)CC[C@@H]21 | 3 | 0 | -6 | -3 | ? | 0
CC1CCN(C(=O)COC(=O)CCC(=O)c2ccc(F)cc2)CC1 | / | 43* | -1 | / | / | 0
CCCCCC(=O)N1C[C@H](n2cc(COC(=O)c3ccccc3)nn2)[C@@H](O)C[C@@H]1c1ccc(C)cc1 | -4 | 0 | -40 | / | -15 | 0
O=C(Nc1ccc(Cl)cc1Cl)N1CCN(c2ncccn2)CC1 | 0 | 43* | 3 | -1 | 5 | 0
C[C@@H]1CN([C@H](C)CO)C(=O)c2cccc(NC(=O)C3CC3)c2O[C@H]1CN(C)Cc1ccc(C(=O)Nc2ccccc2N)cc1 | -4 | 0 | / | -5 | -2 | 0
